Reference: ChEMBL document CHEMBL3576859, “Novel benzamide-based histamine h3 receptor antagonists: the identification of two candidates for clinical development” (ACS Med Chem Lett, 2015)

Legend:
[1] = Apparent permeability across basolateral to apical side in human Caco2 cells at 10 uM […] by LC/MS/MS analysis; type: ADME, cell-based; conditions: Caco-2
Method in brief: (§1)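 Caco-2 monolayer permeability measured in both directions, apical-to-basolateral and basolateral-to-apical. Reported as P_app (×10−⁶ cm/s), given as A−B/B−A pairs.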

[2] = molecular target: Voltage-gated inwardly rectifying potassium channel KCNH2 (Homo sapiens, UniProt Q12809); test: Displacement of [3H]-astemizole from human ERG expressed in HEK293 cells after 60 mins by scintillation counting analysis; type: cell-based
Histamine H3 receptor = Histamine H3 receptor (Homo sapiens, UniProt Q9Y5N1); test: Displacement of N-[3H]methylhistamine from human histamine H3 receptor expressed in human SK-N-MC cells after 45 mins; type: cell-based
[3] = Oral bioavailability in Sprague-Dawley rat at 10 mg/kg; type: ADME, organism-based; conditions: in vivo
[4] = Drug uptake in Sprague-Dawley rat brain at 3 mg/kg, po measured at 1 hr; type: ADME, organism-based; conditions: read-out: Drug uptake
Method in brief: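 Rats dosed orally at 3 mg/kg. Brain drug concentration (μM) measured at 1 h post-dose.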

[5] = Clearance in Sprague-Dawley rat; type: ADME, organism-based; conditions: in vivo
[6] = Metabolic stability in Sprague-Dawley rat liver microsomes assessed as compound remaining at 1 uM after 15 mins; type: ADME; conditions: read-out: Stability
Method in brief: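 Rat liver microsomes incubated with compound for 15 min. Stability expressed as percent of parent remaining.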

[7] = Apparent permeability across apical to basolateral side in human Caco2 cells at 10 uM after 60 mins by LC/MS/MS analysis; type: ADME, cell-based; conditions: Caco-2; method in brief: as §1
[8] = molecular target: Voltage-gated L-type calcium channel (Rattus norvegicus, UniProt P22002+Q02485+P27732); test: Binding affinity to rat L-type calcium channel at 1 uM
[9] = Half life in Sprague-Dawley rat at 1 mg/kg, iv; type: ADME, organism-based; conditions: in vivo
[10] = Volume of distribution at steady state in Sprague-Dawley rat; type: ADME, organism-based; conditions: in vivo, read-out: Vdss
Rattus norvegicus = test: Ex vivo histamine H3 receptor occupancy in Sprague-Dawley rat striatum at 3 mg/kg, po measured at 1 hr by autoradiographic analysis; type: functional
Method in brief: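 After a 3 mg/kg oral dose in rats, ex vivo H3 receptor occupancy was determined by autoradiography at 1 h. Values are mean ± SD.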

[11] = Metabolic stability in human liver microsomes assessed as compound remaining at 1 uM after 15 mins; type: ADME; conditions: read-out: Stability
Method in brief: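 Compound incubated with human liver microsomes for 15 min. Read-out is percent parent remaining.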

Histamine H3 receptor, sequence (Q9Y5N1 whole entry): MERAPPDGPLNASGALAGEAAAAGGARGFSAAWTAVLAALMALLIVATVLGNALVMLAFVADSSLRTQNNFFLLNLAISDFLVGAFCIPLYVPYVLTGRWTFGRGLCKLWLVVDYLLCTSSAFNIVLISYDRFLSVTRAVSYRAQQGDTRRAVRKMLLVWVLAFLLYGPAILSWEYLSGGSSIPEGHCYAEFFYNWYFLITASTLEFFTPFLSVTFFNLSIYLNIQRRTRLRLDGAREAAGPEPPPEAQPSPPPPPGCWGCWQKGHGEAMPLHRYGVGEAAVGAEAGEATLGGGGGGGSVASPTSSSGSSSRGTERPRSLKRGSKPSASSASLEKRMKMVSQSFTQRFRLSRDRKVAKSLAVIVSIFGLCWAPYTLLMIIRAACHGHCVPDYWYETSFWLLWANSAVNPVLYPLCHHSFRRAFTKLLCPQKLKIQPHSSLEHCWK
Voltage-gated inwardly rectifying potassium channel KCNH2, sequence (Q12809 whole entry): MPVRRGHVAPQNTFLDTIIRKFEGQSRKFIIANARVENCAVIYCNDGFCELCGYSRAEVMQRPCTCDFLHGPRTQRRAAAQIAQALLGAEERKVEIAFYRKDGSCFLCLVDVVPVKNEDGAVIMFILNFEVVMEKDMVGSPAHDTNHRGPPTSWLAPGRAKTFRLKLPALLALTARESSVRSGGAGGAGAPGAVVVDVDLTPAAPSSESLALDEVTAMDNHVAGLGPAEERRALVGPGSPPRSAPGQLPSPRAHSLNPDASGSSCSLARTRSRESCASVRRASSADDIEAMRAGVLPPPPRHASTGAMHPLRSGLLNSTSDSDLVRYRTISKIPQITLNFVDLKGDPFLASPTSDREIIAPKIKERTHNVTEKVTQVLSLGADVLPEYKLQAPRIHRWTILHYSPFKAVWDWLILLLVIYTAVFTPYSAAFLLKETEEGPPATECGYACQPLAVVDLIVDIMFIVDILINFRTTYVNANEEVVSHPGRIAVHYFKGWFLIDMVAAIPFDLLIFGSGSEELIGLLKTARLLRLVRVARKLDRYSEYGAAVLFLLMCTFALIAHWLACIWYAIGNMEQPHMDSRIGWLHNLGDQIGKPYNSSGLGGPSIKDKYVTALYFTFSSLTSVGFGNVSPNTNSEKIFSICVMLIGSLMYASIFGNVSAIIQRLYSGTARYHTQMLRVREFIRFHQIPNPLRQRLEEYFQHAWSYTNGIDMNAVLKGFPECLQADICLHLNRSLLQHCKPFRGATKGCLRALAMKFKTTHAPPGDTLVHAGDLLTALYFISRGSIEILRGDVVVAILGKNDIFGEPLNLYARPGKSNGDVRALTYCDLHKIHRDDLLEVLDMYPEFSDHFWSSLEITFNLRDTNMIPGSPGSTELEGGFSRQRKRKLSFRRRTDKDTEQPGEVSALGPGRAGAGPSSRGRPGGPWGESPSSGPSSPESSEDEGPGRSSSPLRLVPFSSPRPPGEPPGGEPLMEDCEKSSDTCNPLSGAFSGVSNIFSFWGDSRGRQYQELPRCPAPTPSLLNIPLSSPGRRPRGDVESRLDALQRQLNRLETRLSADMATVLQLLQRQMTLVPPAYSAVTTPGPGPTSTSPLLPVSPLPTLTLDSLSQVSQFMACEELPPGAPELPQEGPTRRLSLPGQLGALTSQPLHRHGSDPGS

| Papp B→A at 10 µM [1] [×10⁻⁶ cm/s] | Ki (Histamine H3 receptor) [nM] | bioavailability [3] [%] | concentration at 1 h [4] [nM] | clearance [5] [mL/min/kg] | remaining at 0.25 h, 1 µM [6] [%] | Papp A→B at 1 h, 10 µM [7] [×10⁻⁶ cm/s] | Activity [8] | half-life [9] [h] | Vd [10] [L/kg] | remaining at 0.25 h, 1 µM [11] [%] | SMILES | IC50 [2] [nM] | Occ (Rattus norvegicus) [%] |
| --- | --- | --- | --- | --- | --- | --- | --- | --- | --- | --- | --- | --- | --- |
| 22.4 | 1.3 | 85 | 8100 | 34.9 | 49.6 | 71.2 | Not Active | 2.1 | 6.4 | 85.4 | O=C(c1ccc(CN2CCOCC2)cc1)N1CCN(C2CCC2)CC1 | > 10000 | 96 |
| 14.8 | – | 52 | 480 | 26.1 | – | 12.4 | Not Active | 20 | 39.4 | – | CC(C)N1CCN(C(=O)c2ccc(CN3CCCCC3)cc2)CC1 | > 30000 | 90 |
| – | 1.5 | 17 | 1820 | 44.2 | 50 | – | – | 7.6 | 29.2 | 84.8 | CC(C)N1CCN(C(=O)c2ccc(CN3CCC(F)CC3)cc2)CC1 | – | 92 |
